For assay [1], the system named is Plasmodium falciparum. Briefly: Antimalarial activity against Plasmodium falciparum Dd2 infected in erythrocytes assessed as inhibition of [3H]hypoxanthine incorporation by microbeta liquid scintillation counter. The class given is functional, organism-based. The essentials: (§1)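 Growth inhibition was measured by a standard isotopic assay on cultured P. falciparum-infected erythrocytes, with results reported as IC50 values.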

The subject of assay [2] is Plasmodium falciparum. Briefly: Antimalarial activity against Plasmodium falciparum 3D7 infected in erythrocytes assessed as inhibition of [3H]hypoxanthine incorporation by microbeta liquid scintillation counter. The format is functional, organism-based. The essentials:
as §1

Assay [3] addresses T1, Papain (Carica papaya, UniProt P00784).
T1 sequence (P00784 whole entry): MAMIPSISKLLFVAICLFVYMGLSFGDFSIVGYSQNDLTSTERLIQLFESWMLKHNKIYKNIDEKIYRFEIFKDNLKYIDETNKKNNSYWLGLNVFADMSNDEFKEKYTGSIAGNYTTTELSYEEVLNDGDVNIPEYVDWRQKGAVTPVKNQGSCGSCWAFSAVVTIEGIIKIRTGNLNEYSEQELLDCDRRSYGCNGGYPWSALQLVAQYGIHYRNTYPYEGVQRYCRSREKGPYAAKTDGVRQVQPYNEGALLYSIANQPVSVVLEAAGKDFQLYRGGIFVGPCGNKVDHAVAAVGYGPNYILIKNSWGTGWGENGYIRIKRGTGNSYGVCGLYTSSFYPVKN
In words: Inhibition of Carica papaya papain by microtiter plate spectrofluorimetry.

The nature of assay [4]: Inhibition of Plasmodium falciparum recombinant falcipain-2 by microtiter plate spectrofluorimetry.
A short description of assay [5]: Inhibition of Plasmodium falciparum recombinant falcipain-3 by microtiter plate spectrofluorimetry.

Structures are written as SMILES. A value given as a limit tells only on which side of the number the result lay.

In general, IC50 refers to the concentration that gives 50% inhibition. One may read the Ki as the equilibrium dissociation constant of an inhibitor or competing ligand from its target. Low readings indicate higher affinity, high ones lower affinity. As to `CCCCCN(C#N)N(C)C(=O)[C@H](Cc1ccccc1)NC(=O)OCc1ccccc1`, the concentration for half-maximal inhibition (IC50) was found to be 2100 nM in assay [1], 2900 nM in assay [2], 310 nM in assay [4] and 110 nM in assay [5]. In assay [3], the affinity corresponds to a Ki of 10 nM.
On the same counts, the results for `CN(C#N)N(C)C(=O)[C@H](Cc1ccccc1)NC(=O)OCc1ccccc1` are 15000 nM, 9800 nM, 570 nM, 18000 nM and 3.9 nM.
With `CN(C(=O)[C@H](Cc1ccccc1)NC(=O)OCc1ccccc1)N(C#N)CCc1ccccc1`, the IC50 in assay [1] was determined as 3600 nM; in assay [2], 5300 nM; in assay [4] it was 430 nM; in assay [5] it was 300 nM. This compound also displayed a Ki in assay [3] of 6.3 nM.
`CN(C(=O)[C@H](Cc1ccccc1)NC(=O)OCc1ccccc1)N(C#N)Cc1ccccc1`: the IC50 was 7500 nM in assay [1], 7100 nM in assay [2], 1000 nM in assay [4] and 1600 nM in assay [5]. For the same compound, the inhibition constant Ki in assay [3] is 42 nM.
The matching figures for `CC(C)C[C@H](NC(=O)OCc1ccccc1)C(=O)N(C)N(C)C#N`: 18000 nM, 16000 nM, 59 nM, 1900 nM and 8.2 nM.
With `C[C@@H](C#N)NC(=O)[C@H](Cc1ccccc1)NC(=O)OCc1ccccc1`, the IC50 was more than 25000 nM in assay [1], more than 25000 nM in assay [2], 28000 nM in assay [4] and 16000 nM in assay [5]. In assay [3], this compound yielded a Ki of 2200 nM.
As to `C[C@@H](C#N)N(C)C(=O)[C@H](Cc1ccccc1)NC(=O)OCc1ccccc1`, the IC50 in assay [1] is more than 25000 nM; in assay [2], more than 25000 nM; in assay [4], more than 50000 nM; in assay [5], more than 50000 nM. For the same compound, the Ki in assay [3] is 750000 nM.

(Values after ChEMBL document CHEMBL1153118, “Antimalarial activity of azadipeptide nitriles” (Bioorg Med Chem Lett, 2010).)
